Compounds with a hit are over-represented: about 2.7% of the library has one in this group of screens.
CHO parental Ca = counter-screen: ATP calcium response change in parental CHO cells | actives 0.63% (n = 330,000) | inhibition, % at 5.6 µM | AID 463079 | parental CHO-K1, ATP-induced calcium, Fluo-8 fluorescence;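 active = inhibition above that plate's mean sample inhibition plus 3 SD, cut at about 26% in these data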;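 note: 0% = ATP-challenged DMSO wells and 100% = DMSO wells without ATP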
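Material: Parental CHO cells | Reagent: ATP | Compound dosing: Single nominal dose of 5.6 µM per compound | Detection: Intracellular calcium via Fluo-8 no-wash fluorescent dye | Read-out: % inhibition of ATP-induced calcium mobilization | Benchmarks: Low control ATP plus DMSO, high control DMSO only | Replicates: Singlicate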
OXTR agonist = agonists of human oxytocin receptor; P30559; activation, % at 3 µM; AID 2435; CHO-OTR cells, Fluo-8 calcium fluorescence; normalized: DMSO 0%, oxytocin 100%; actives 0.32% (n = 320,000);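 active = activation above the mean of all tested compounds plus 3 SD, cutoff set per screening run, cut at about 20% in these data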;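 note: peak over basal fluorescence ratio from a 100 s FLIPR kinetic read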
OXTR potentiator = potentiates the human oxytocin receptor response; CHO-OTR cells, Fluo-8 calcium fluorescence, potentiator mode; 0% = oxytocin EC15, 100% = EC100; actives 0.061% (n = 320,000); activation, % at 3 µM; AID 2445;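 active = activation above that plate's cutoff, the mean activation of tested compounds plus 3 SD, cut at about 6.6% in these data, passing the limit was not always enough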;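 note: 100% uses oxytocin at 75 nM as the full agonist control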
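Assay system: CHO-OTR cells, human receptor / Also added: oxytocin at about EC15, sub-maximal agonist stimulus / Dosing: single dose, 3.0 µM nominal final compound concentration / Incubation: 6 min pre-incubation, 100 s read / Technique: Fluo-8 calcium dye fluorescence / Read-out: % activation vs EC15 and EC100 oxytocin / Benchmarks: EC15 oxytocin low, 75 nM oxytocin high / Replicates: singlicate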
V1aR counter = V1a receptor agonism, counter-screen for OXTR agonists. P37288. CHO-V1R cells, Fluo-8 calcium fluorescence, agonist mode; 0% DMSO, 100% 3 nM vasopressin. activation, % at 3 µM. actives 0.25% (n = 320,000). AID 2797;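 active = activation above the mean activation of all tested compounds plus 3 SD, per screening run, cut at about 20% in these data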;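 note: signal is peak over basal fluorescence ratio across a 100 second FLIPR read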
Target sequence (P37288 whole entry, looked up): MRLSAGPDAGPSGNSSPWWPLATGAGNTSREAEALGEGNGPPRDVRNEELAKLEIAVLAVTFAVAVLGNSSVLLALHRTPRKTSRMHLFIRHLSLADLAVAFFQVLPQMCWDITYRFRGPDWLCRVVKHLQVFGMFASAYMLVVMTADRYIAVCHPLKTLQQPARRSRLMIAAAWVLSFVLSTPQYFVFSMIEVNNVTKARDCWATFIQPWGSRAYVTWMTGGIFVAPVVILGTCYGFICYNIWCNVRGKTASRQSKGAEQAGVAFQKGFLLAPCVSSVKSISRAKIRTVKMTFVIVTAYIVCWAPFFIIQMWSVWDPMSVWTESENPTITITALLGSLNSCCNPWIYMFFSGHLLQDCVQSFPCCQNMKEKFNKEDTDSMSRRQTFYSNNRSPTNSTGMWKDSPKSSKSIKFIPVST
OX1R antag-1 = blocks the human orexin 1 receptor; O43613; CHO/OX1R cells, Fluo-8 calcium fluorescence, orexin A; inhibition, % at 5 µM; actives 0.43% (n = 330,000);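 active = inhibition above its plate's threshold, mean inhibition of all tested compounds on the plate plus 3 SD, cut at about 37% in these data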;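 note: 0% = orexin A challenge wells and 100% = SB-334867-A antagonist wells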
OX1R antag-2 = blocks the human orexin 1 receptor. O43613. OX1R-expressing cells, FRET antagonist read-out. inhibition, % at 6.6 µM. actives 1.8% (n = 330,000); in the data active = inhibition mostly above about 38%, no sharp cut-off; inactive = mostly below about 40%;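 note: 0% = agonist challenge alone and 100% = reference antagonist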
OX1R Fluo8 conf = OX1R (human) antagonism, confirmed | shares compounds with OX1R antag-1 | CHO/OX1R cells, orexin A calcium Fluo-8 fluorescence | inhibition, % at 5 µM | actives 38% (n = 1,100) | AID 492963; in the data active = inhibition above about 29%;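 note: 0% = agonist challenge alone and 100% = reference antagonist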
CHO Ca counter = signal in parental CHO cells, OX1R antagonist counter-screen | shares compounds with OX1R antag-1 | parental CHO-K1, ATP-induced calcium, Fluo-8 fluorescence | inhibition, % at 5.6 µM | actives 9.3% (n = 1,100);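 active = inhibition above a per-plate limit, the mean inhibition of that plate's test compounds plus 3 SD, cut at about 25% in these data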;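 note: 0% = ATP challenge with DMSO and 100% = DMSO without ATP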
OX1R HTRF confirm = OX1R (human) antagonism, HTRF confirmed. shares compounds with OX1R antag-2. OX1R-expressing cells, HTRF antagonist assay. inhibition, % at 6.6 µM. actives 49% (n = 1,800); in the data active = inhibition above about 55%;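 note: CHO cells expressing OX1R stimulated with orexin A at about EC80; 0% = agonist challenge alone and 100% = reference antagonist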
CHO-K1 HTRF cnt = counter-screen: parental CHO-K1 HTRF response; inhibition, % at 6.6 µM; shares compounds with OX1R antag-2; actives 48% (n = 1,800); parental CHO-K1 cells, HTRF counterscreen; in the data active = inhibition above about 17%;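 note: 0% = agonist challenge with vehicle and 100% = vehicle alone without agonist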
* = called active by the depositor; x = no result given.

SMILES	CHO parental Ca	OXTR agonist	OXTR potentiator	V1aR counter	OX1R antag-1	OX1R antag-2	OX1R HTRF confirm	CHO-K1 HTRF cnt	others
NNC(=O)c1nc[nH]c1C(=O)Nc1ccccc1	-21	-1	-8	0	25	51*	23	3	OX1R Fluo8 conf=8;CHO Ca counter=17
C/C(=C\C(=O)c1ccncc1)Nc1ccccc1O	3	-2	-14	0	0	91*	24	7
CC1(C)NC(=O)N(CC(=O)OCC(=O)Nc2cc(S(=O)(=O)N3CCCCCC3)ccc2Cl)C1=O	-2	1	-2	1	-6	-2	x	x
O=C(NCCN1CCOCC1)c1cc([N+](=O)[O-])cc([N+](=O)[O-])c1	-11	0	-3	1	-6	78*	50	72*
O=C(CSc1nnc(Cn2nnc3ccccc32)o1)N(Cc1ccc(F)cc1)c1ccccc1	10	11	-11	7	79*	78*	70*	3	OX1R Fluo8 conf=51*;CHO Ca counter=61*
Cc1ccccc1-n1c(SCC(=O)c2c(N)n(C3CC3)c(=O)[nH]c2=O)nnc1N1CCOCC1	-12	1	1	1	-1	5	x	x
CCOCCCn1c(=N)c(C(N)=S)cc2c(=O)n3cccc(C)c3nc21	-25	-1	-14	-2	-13	87*	48	42*
Cc1ccc(NCC(=O)N=Nc2c(O)n(C)c3ccccc23)cc1	11	0	-8	-1	-4	95*	38	32*
COCC(=O)Nc1cc(OC)cc(OC)c1	-8	-1	-5	1	-11	7	x	x
CCNc1sc(C(=O)c2cccs2)c(N)c1-c1nc2ccccc2s1	-15	2	-8	3	-42	42	x	x
CCOC(=O)C1=C(C)N(C[C@@H]2CC[C@@H](Cc3ccc(-c4ccccc4)cc3)O2)C(=O)NC1C1CC1 (stereo partly specified)	12	x	x	x	51*	34*	28	1	OX1R Fluo8 conf=10;CHO Ca counter=-18
Cc1ccc(NC(=O)Nc2nnc(-c3ccncc3)s2)cc1C	-1	10	-21	8	25	41*	48	10	OX1R Fluo8 conf=16;CHO Ca counter=13
COc1cccc(/C=C2/Oc3ccccc3N(CC(=O)NCC3CCCO3)C2=O)c1 (stereo unspecified)	-13	3	-9	4	75*	109*	94*	13	OX1R Fluo8 conf=94*;CHO Ca counter=-12
Cn1c2ccccc2c(=O)c2cc(C#Cc3cccc(N)c3)ccc21	-11	0	-2	0	55*	92*	88*	13	OX1R Fluo8 conf=40*;CHO Ca counter=6
CCOc1ncccc1C(=O)NCC1COc2ccccc2O1 (stereo unspecified)	-24	-1	-2	-2	30	81*	69*	0	OX1R Fluo8 conf=27;CHO Ca counter=-2
CC(=O)c1ccccc1NC(=O)CCCNC(=O)c1ccc(Cl)cc1	-23	1	-6	0	-23	20	x	x
CCc1ccc(NC(=O)CSCc2ccc(C(=O)O)cc2)cc1	-1	0	-9	-1	-2	15	x	x
O=C(Nc1cccc(S(=O)(=O)NCc2ccco2)c1)c1cc(-c2ccc(F)cc2)nc2ccccc12	12	2	-4	5	56*	65*	49	6	OX1R Fluo8 conf=29*;CHO Ca counter=-12
CCN1C(=O)[C@H]2[C@@H](c3ccc(C)cc3)N3C(=O)N(c4ccc(C)cc4)C(=O)[C@@]3(Cc3ccc(Cl)cc3)[C@H]2C1=O	-20	0	3	1	-32	14	x	x
O=C(CSc1nnc(Nc2ccccc2F)s1)NC1CC1	-14	0	-1	0	4	6	x	x
CN(c1ccccc1)S(=O)(=O)c1cccc(NC(=O)Cc2n[nH]c(=O)c3ccccc23)c1	-8	1	-6	7	36	5	x	x	OX1R Fluo8 conf=5;CHO Ca counter=-6
CC1CCN(S(=O)(=O)c2ccc3c(c2)NC(=O)CS3)CC1	1	0	-14	1	-4	11	x	x
COc1ccc(Nc2n[nH]c(C)c2[N+](=O)[O-])cc1	-9	1	-4	0	-13	18	x	x
O=C(OCCc1cc2ccccc2c(=O)o1)c1ccccc1C(F)(F)F	-4	2	-6	2	37	18	x	x	OX1R Fluo8 conf=4;CHO Ca counter=3
COc1ccc2c(c1)[nH]c(=O)c1sc3ccccc3c12	4	-1	-9	0	32	71*	92*	6	OX1R Fluo8 conf=39*;CHO Ca counter=-4
SMILES	CHO parental Ca	OXTR agonist	OXTR potentiator	V1aR counter	OX1R antag-1	OX1R antag-2	OX1R HTRF confirm	CHO-K1 HTRF cnt	others
COC(=O)c1ccc(NC(=S)NNC(=O)c2ccccc2)cc1	-10	0	-10	0	28	7	x	x	OX1R Fluo8 conf=4;CHO Ca counter=7
O=S(=O)(Nc1ccc(S(=O)(=O)Nc2ccccc2)cc1)c1ccccc1	11	5	-16	14	36	5	x	x	OX1R Fluo8 conf=8;CHO Ca counter=-1
CC(Sc1ccc(Cl)cc1)C(=O)NNC(=O)c1ccccc1O (stereo unspecified)	-11	1	-8	2	30	66*	75*	2	OX1R Fluo8 conf=32*;CHO Ca counter=-5
CN(Cc1ccccc1)C(=O)CSc1nnc(-c2ccco2)n1-c1ccccc1	-9	1	1	2	38	41*	44	7	OX1R Fluo8 conf=10;CHO Ca counter=-18
COc1ccccc1C(=O)NCCc1c(C)[nH]c2c(C)ccc(F)c12	12	-1	-14	-1	26	50*	32	-4	OX1R Fluo8 conf=2;CHO Ca counter=-22
COc1ccc(N(CC(=O)NCCc2cccc(C)c2)S(=O)(=O)c2c(C)noc2C)cc1	-23	1	-6	2	81*	103*	91*	5	OX1R Fluo8 conf=68*;CHO Ca counter=-10
CC1CCC/C(=N\NC(=S)Nc2ccccc2)C1 (stereo unspecified)	-10	-2	0	0	33	10	x	x	OX1R Fluo8 conf=-2;CHO Ca counter=-8
Cn1cc(/C=C(\C#N)C(=O)Nc2ccccc2O)c2ccccc21	-8	4	-19	5	57*	68*	89*	11	OX1R Fluo8 conf=57*;CHO Ca counter=10
COc1ccccc1N1CCN(c2cc(C)nc3nc(C)nn23)CC1	-10	-1	3	0	36	6	x	x	OX1R Fluo8 conf=-3;CHO Ca counter=-4

Compound activity from PubChem BioAssay.
